A word on the pKa: it is the negative logarithm of the acid dissociation constant. As a reminder, the logD is lipophilicity at a set pH, counting ionised and neutral species. As usually defined, the inhibition is the change of the read-out against control, counted positive when it falls. What is called kinact is the maximal first-order rate at which the target is inactivated.

The values below come from ChEMBL document CHEMBL1126084, “2-Acetylpyridine thiocarbonohydrazones. Potent inactivators of herpes simplex virus ribonucleotide reductase” (J Med Chem, 1992).

Data set [1] in a line: pKa value of the compound. Type of data set: physicochemical. A digest of the protocol: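 Protonation and anion-generation pKa values were determined spectrophotometrically.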
Data set [2] in a line: Partition coefficient (logD5.2) (octanol/pH 5.2 acetate buffer). Format: physicochemical.
Data set [3] relates to Human alphaherpesvirus 1. The data set can be described thus: Inhibition of HSV-1 ribonucleotide reductase. Set-up: concentration or dose not given beside the values. Particulars: concentration not given here. The essentials:
(§1)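 Partially purified HSV-1 ribonucleotide reductase, assayed by reduction of purified [14C]CDP in 200 mM Hepes Na+ pH 7.7, 10 mM dithiothreitol, 2 μM CDP (500 Ci/mol, 3–4 × Km), with and without 5 μM inhibitor unless otherwise indicated. First-order kinact (per hour) and v0 of decelerating product time courses come from iterative nonlinear least squares. kinact is the net increase over the uninhibited control, and % inhibition refers to v0.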

In data set [4] the test system is Human alphaherpesvirus 1. The data set can be described thus: Inhibitory index against HSV-1 ribonucleotide reductase. The essentials:
(§2)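 Index per eq 1 combines kinact and percent inhibition of initial velocity from reductase reactions ±5 μM inhibitor (unless otherwise indicated). 0.99 is subtracted from the calculated ratio, so a non-inhibiting, non-inactivating compound scores zero. HSV-1 and human enzymes were assayed under their respective conditions.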

The test system of data set [5] is Human alphaherpesvirus 1. The data set can be described thus: Inactivation of HSV-1 ribonucleotide reductase at rate constant K inact. A digest of the protocol: as §1
Data set [6] has as its target T1, Ribonucleoside-diphosphate reductase RR1 (Homo sapiens) (UniProt P23921+Q7LG56+P31350). Nature of the data set: Inhibition of human ribonucleotide reductase. Format: protein-complex assay. Set-up: concentration or dose not given beside the values. The note with it: concentration not given here. The essentials: (§3)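 The ATP contributed about 3 μM iron, keeping inhibitors iron-complexed. Reactions ran ±5 μM inhibitor unless otherwise indicated. kinact (per hour, net over the control) and v0 came from iterative nonlinear least-squares fits of decelerating time courses.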

Data set [7] has as its target T1, Ribonucleoside-diphosphate reductase RR1 (Homo sapiens). The data set can be described thus: Inhibitory index against human ribonucleotide reductase. Type of data set: protein-complex assay. A digest of the protocol:
as §2

The target is the same in data set [8]. The data set can be described thus: Inactivation of human ribonucleotide reductase at rate constant K inact. Type of data set: protein-complex assay. The essentials: as §3
The target is the same in data set [9]. The data set can be described thus: Apparent enzyme activity measured as the ratio of HSV-1 and human enzyme inhibition induces. Format: functional. The note with it: Human alphaherpesvirus 1. The essentials:
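Apparent selectivity is the ratio of HSV-1 to human inhibition indices, each from eq 1 at 5 μM inhibitor or at the indicated concentration for each enzyme.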

Structures are written as SMILES.

In data set [1], `C/C(=N\N=C(/S)N/N=C(\S)Nc1ccccc1Cl)c1ccccn1` displayed a pKa of 3.94. Further, the log distribution coefficient (logD) in data set [2] stood at 2.67. For the same compound, the inhibition was determined as 0% in data set [3] and 57% in data set [6]. Further, the Inhibitory index in data set [4] amounted to 27; in data set [7], 1.3. Also, the kinact in data set [5] worked out at 27 h⁻¹; in data set [8], 0 h⁻¹. Further, the Apparent selectivity (HSV-1/human inhibition index ratio) in [9] turned out to be 21.
